Assay outcomes deposited in PubChem by several laboratories.
Thrombin inh = blocks human thrombin protease activity. P00734. alpha-thrombin, Boc-VPR-AMC fluorogenic substrate cleavage. inhibition, % at 5 µM. actives 0.26% (n = 220,000). AID 1046;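 active = inhibition at or above 40%; inactive = inhibition below 40%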;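 note: 0% = enzyme with no compound and 100% = wells without enzyme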
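System: Human alpha-thrombin protein | Medium: pH 7.5 Tris (50 mM) with NaCl 150 mM, Tween 20 0.05% | Times: Enzyme reaction carried out at room temperature | Detection: AMC fluorescence, 355/460 nm | Evaluation: Percent inhibition scaled between no-compound controls and no-enzyme blanks | Benchmarks: Enzyme without compound as high, wells lacking enzyme as low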
FXIa inh 1536 = inhibitors of human coagulation factor XIa | P03951 | purified FXIa, Boc-Glu-Ala-Arg-AMC fluorogenic substrate | inhibition, % at 5 µM | actives 0.14% (n = 220,000);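 active = inhibition of at least 40%; inactive = inhibition below 40%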;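 note: fluorescence of freed AMC excited at 355 nm; 0% = enzyme without compound and 100% = no enzyme blank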
Fh CTSL1 inh = cathepsin L1 inhibition, PFM18AAP counter-screen. recombinant F. hepatica cathepsin L1, Z-Leu-Arg-MCA fluorescence. AID 1906. actives 0.49% (n = 300,000). inhibition, % at 5.96 µM;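 active = inhibition above the mean of all tested compounds plus 3 SD, set per screening campaign, cut at about 17% in these data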;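 note: 0% = plate median of test compound wells and 100% = 1 µM Z-Phe-Ala-diazomethylketone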
FXIIa inh = factor XIIa (human) inhibition; purified FXIIa, Boc-QGR-AMC fluorogenic substrate, 2 h; inhibition, % at 5 µM; actives 0.3% (n = 220,000); AID 800; in the data active = inhibition above about 40%;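 note: 0% = enzyme with no compound and 100% = blank without enzyme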
Rce1 inh = yeast Ras-converting enzyme inhibition. yeast membranes, quenched prenylated peptide cleavage fluorescence. calls only. actives 0.27% (n = 290,000). AID 2563;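 active = fall in fluorescence gain of 50% or more versus controls, with final raw signal at or below 3038400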;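 note: plate controls were neutral control wells for no effect and wells lacking membranes for full effect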
Target sequence (Q03530 whole entry, looked up): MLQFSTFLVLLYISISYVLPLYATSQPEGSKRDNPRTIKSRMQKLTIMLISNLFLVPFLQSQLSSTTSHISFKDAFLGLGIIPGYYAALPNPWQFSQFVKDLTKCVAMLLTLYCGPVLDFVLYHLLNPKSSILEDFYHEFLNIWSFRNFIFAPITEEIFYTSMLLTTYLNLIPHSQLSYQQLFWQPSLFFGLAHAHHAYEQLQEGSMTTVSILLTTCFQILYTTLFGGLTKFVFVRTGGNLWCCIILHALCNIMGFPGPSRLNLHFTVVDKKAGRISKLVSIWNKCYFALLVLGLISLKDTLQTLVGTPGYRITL
KLK5 inh = kallikrein 5 (human) inhibition | inhibition, % at 5 µM | Q9Y337 | AID 873 | recombinant hK5, fluorogenic AMC substrate cleavage | actives 0.59% (n = 210,000);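 active = inhibition of 40% or more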;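 note: 0% = enzyme controls without compound and 100% = no-enzyme blanks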
Target sequence (Q9Y337 67-293 limits assumed): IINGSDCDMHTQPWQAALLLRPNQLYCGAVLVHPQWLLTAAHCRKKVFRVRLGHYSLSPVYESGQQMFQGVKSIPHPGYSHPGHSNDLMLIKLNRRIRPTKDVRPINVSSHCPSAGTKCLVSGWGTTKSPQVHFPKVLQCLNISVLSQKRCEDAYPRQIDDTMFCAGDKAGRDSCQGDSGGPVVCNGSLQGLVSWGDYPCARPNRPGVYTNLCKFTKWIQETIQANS
An asterisk follows results filed as active. A selection: hits, their analogues and other compounds. The true share with any hit is near 1.4%.

`O=C(O)c1ccc(-c2ccc(O)c(F)c2)cc1` gave Thrombin inh -4, FXIa inh 1536 -2, Fh CTSL1 inh 3, FXIIa inh 8, Rce1 inh active and KLK5 inh -7.
CCN(CC)Cc1c(O)ccc2c(=O)c(-c3ccccc3OC)coc12 was read as Fh CTSL1 inh 7 and Rce1 inh active.
Screening Cc1cc(C)c2c3c(sc2n1)C(=O)N(c1ccccc1C)CC(=O)N3 returned Thrombin inh 2, FXIa inh 1536 -6, Fh CTSL1 inh -2, FXIIa inh 7, Rce1 inh inactive and KLK5 inh 2.
`Cc1cccc(OCC(=O)Nc2nccs2)c1C` gave Fh CTSL1 inh 3 and Rce1 inh inactive.
`COc1ccc(-c2cc(C(=O)N3CCN(c4ccccc4)CC3)c3ccccc3n2)cc1OC` gave Thrombin inh -6, FXIa inh 1536 -4, Fh CTSL1 inh 2, FXIIa inh 8, Rce1 inh inactive and KLK5 inh -4.
For CCOc1ccccc1CN1CCC(CO)(CCOc2ccccc2)CC1 the results were Thrombin inh -5, FXIa inh 1536 1, Fh CTSL1 inh -2, FXIIa inh 9, Rce1 inh inactive and KLK5 inh 0.
`C/C(=N\NC(=O)c1ccc(Br)cc1)c1cccc(NC(=O)c2cccnc2)c1` gave Thrombin inh 1, FXIa inh 1536 -2, Fh CTSL1 inh 2, FXIIa inh 2, Rce1 inh active and KLK5 inh -9.
COc1cc(OC)cc(C(=O)N/N=C(\C)CC(=O)Nc2ccccn2)c1 was read as Fh CTSL1 inh -2 and Rce1 inh inactive.
`CC(=O)N(C)c1ccc(NC(=O)N2CCOCC2)cc1` gave Fh CTSL1 inh -5 and Rce1 inh inactive.
`CN(Cc1cnccn1)C(=O)C1CCC(=O)N(CCc2ccc(Cl)cc2)C1` (stereo unspecified) gave Fh CTSL1 inh -4 and Rce1 inh inactive.
For CCOC(=O)COn1c(=O)c(-c2ccc(C)cc2)[n+]([O-])c2ccccc21 the results were Fh CTSL1 inh 20* and Rce1 inh inactive.
Screening Cc1sc2ncnc(OCC(=O)NC3CCS(=O)(=O)C3)c2c1C (stereo unspecified) returned Thrombin inh 29, FXIa inh 1536 20, Fh CTSL1 inh 1, FXIIa inh 24, Rce1 inh inactive and KLK5 inh 103*.
`O=[N+]([O-])c1ccc(NC(=S)NCC(c2cccnc2)N2CCOCC2)cc1` (stereo unspecified) gave Thrombin inh -6, FXIa inh 1536 0, Fh CTSL1 inh 1, FXIIa inh 7, Rce1 inh inactive and KLK5 inh 6.
CCOc1ccc(N(Cc2cc3ccc(C)cc3[nH]c2=O)S(=O)(=O)c2ccccc2)cc1 was read as Fh CTSL1 inh 0 and Rce1 inh inactive.
For O=C(COc1ccc(F)cc1)N1CCCc2ccccc21 the results were Fh CTSL1 inh 1 and Rce1 inh inactive.
Screening COc1ccc(CC(=O)Nc2cc(C)ccn2)cc1 returned Thrombin inh 30, FXIa inh 1536 10, Fh CTSL1 inh 3, FXIIa inh -1, Rce1 inh inactive and KLK5 inh 82*.
O=C(O)c1ccc(N2C(=O)CC(SC(=Nc3ccccc3)Nc3ccccc3)C2=O)cc1 (stereo unspecified) was read as Thrombin inh -4, FXIa inh 1536 6, Fh CTSL1 inh 2, FXIIa inh 7, Rce1 inh inactive and KLK5 inh -9.
For CCC(=O)C1=C(N2CCCC2)CC(C)(C)CC1=O the results were Thrombin inh 11, FXIa inh 1536 3, Fh CTSL1 inh -4, FXIIa inh 27, Rce1 inh inactive and KLK5 inh 47*.
For Oc1ccc(Oc2ccc3c(C(F)(F)F)cc(C(F)(F)F)nc3n2)cc1 the results were Thrombin inh 4, FXIa inh 1536 -5, Fh CTSL1 inh -2, FXIIa inh 0, Rce1 inh inactive and KLK5 inh 132*.
COc1ccc(S(=O)(=O)NC2CC2)cc1Br was read as Fh CTSL1 inh -2 and Rce1 inh inactive.
For CCn1cc(C(=O)NCc2ccc(Cl)cc2)c(=O)c2cc(S(=O)(=O)N(C)C)ccc21 the results were Fh CTSL1 inh 5 and Rce1 inh inactive.
`COc1ccc(CNc2nc(-c3ccccc3)nn2C(=O)c2cccs2)cc1` gave Thrombin inh -8, FXIa inh 1536 -2, Fh CTSL1 inh -1, FXIIa inh 4, Rce1 inh inactive and KLK5 inh -3.
Cc1nc(SCc2ccccc2)c2ccsc2n1 was read as Thrombin inh 20, FXIa inh 1536 29, Fh CTSL1 inh 3, FXIIa inh 57*, Rce1 inh inactive and KLK5 inh 56*.
COc1cc(=O)n2c(n1)SCCC2 was read as Thrombin inh 2, FXIa inh 1536 2, Fh CTSL1 inh -2, FXIIa inh 16, Rce1 inh inactive and KLK5 inh -22.
For COC(=O)CCCCCC(CCC(=O)OC)NC(C)=O (stereo unspecified) the results were Thrombin inh 24, FXIa inh 1536 6, Fh CTSL1 inh -3, FXIIa inh 16, Rce1 inh inactive and KLK5 inh 51*.
CN(CC(=O)Nc1cccc(F)c1)C(=O)CCc1nc2cc(S(=O)(=O)N3CCOCC3)ccc2n1C was read as Fh CTSL1 inh 1 and Rce1 inh inactive.
For O=C(c1cn(-c2ccccc2)nc1-c1cccs1)N1CCN(c2ccccc2)CC1 the results were Thrombin inh -3, FXIa inh 1536 -6, Fh CTSL1 inh 2, FXIIa inh 4, Rce1 inh active and KLK5 inh -5.
`Cc1cccc(Cn2nnc3c2C(=O)c2ccccc2C3=O)c1` gave Thrombin inh 0, FXIa inh 1536 10, Fh CTSL1 inh 19*, FXIIa inh 14, Rce1 inh inactive and KLK5 inh -5.
For CC1=CC(C)(C)N2C(=O)C(=Nc3ccc(O)cc3)c3cccc1c32 the results were Thrombin inh 0, FXIa inh 1536 4, Fh CTSL1 inh 44*, FXIIa inh 12, Rce1 inh inactive and KLK5 inh 6.
Screening COc1ccc(NC(=O)c2oc3ccc(S(=O)(=O)N4CCC5(CC4)OCCO5)cc3c2C)cc1 returned Thrombin inh 8, FXIa inh 1536 11, Fh CTSL1 inh 0, FXIIa inh 15, Rce1 inh inactive and KLK5 inh 100*.
For O=C(c1cn[nH]c1)N1CCc2c([nH]c3ccccc23)C1c1c(F)cccc1Cl (stereo unspecified) the results were Thrombin inh 2, FXIa inh 1536 0, Fh CTSL1 inh 5, FXIIa inh 15, Rce1 inh inactive and KLK5 inh 75*.
Screening Cc1cc(N(CN2CCCC2=O)C(=O)c2ccc(F)cc2)no1 returned Thrombin inh 3, FXIa inh 1536 -16, Fh CTSL1 inh -20, FXIIa inh 16, Rce1 inh inactive and KLK5 inh 10.
